Screening results from PubChem BioAssay.
Rows were chosen to be rich in hits. Some 1.9% of all compounds tested hit in one or more screens of this group.
PP5 primary: blocks human protein phosphatase 5 activity; P53041; purified PP5c, OMFP substrate fluorescence; inhibition, % at 6.7 µM; 320,000 compounds, 0.18% hits; AID 1987;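 active means inhibition above the campaign's mean inhibition across all tested compounds plus 3 SD, cut at about 9.5% in these data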;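 further: 0% = DMSO only and 100% = 100 µM cantharidin control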
Target sequence (P53041 whole entry, looked up): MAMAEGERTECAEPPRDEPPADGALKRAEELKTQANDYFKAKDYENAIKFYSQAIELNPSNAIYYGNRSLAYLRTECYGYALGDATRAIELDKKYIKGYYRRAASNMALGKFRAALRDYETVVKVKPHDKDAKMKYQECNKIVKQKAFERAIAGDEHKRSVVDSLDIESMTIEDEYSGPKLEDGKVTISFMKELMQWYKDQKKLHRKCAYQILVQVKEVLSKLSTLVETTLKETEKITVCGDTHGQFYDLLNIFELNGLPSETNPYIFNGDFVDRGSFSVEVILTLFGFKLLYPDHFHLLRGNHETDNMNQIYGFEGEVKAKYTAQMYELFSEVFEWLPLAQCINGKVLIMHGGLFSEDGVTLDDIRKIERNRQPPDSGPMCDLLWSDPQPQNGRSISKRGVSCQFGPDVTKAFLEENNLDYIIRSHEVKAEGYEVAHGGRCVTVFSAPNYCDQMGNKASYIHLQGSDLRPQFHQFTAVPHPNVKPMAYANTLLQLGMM
STEP inh: inhibitors of human striatal-enriched phosphatase STEP; P54829; inhibition, % at 20 µM; AID 588621; recombinant STEP, OMFP fluorogenic substrate, fluorescence; 360,000 compounds, 0.25% hits;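 active means inhibition at 20 µM, scaled per plate between control wells, above about 37%, limit read from the data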;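 further: 0% = DMSO with enzyme and substrate and 100% = substrate only without enzyme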
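Material: STEP (striatal-enriched tyrosine phosphatase) enzyme, cell-free | Medium: 50 mM Bis-Tris pH 6.0 with 2.5 mM DTT and 0.005% Tween 20 | Read-out: Percent inhibition scaled to no-enzyme and uninhibited-enzyme controls, plate-pattern corrected | Signal: Fluorescence read at 480 nm ex / 540 nm em | Times: 20 min reaction, room temperature, in the dark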
PP1 inh: blocks human PP1-alpha phosphatase, a PP5 counter-screen; inhibition, % at 6.7 µM; AID 2235; purified PP1alpha, OMFP fluorescence; P62136; 320,000 compounds, 0.9% hits;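 active means inhibition above the mean inhibition of all tested compounds plus 3 SD, computed separately for each screening campaign, cut at about 15% in these data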
LMPTP inh: blocks human LMPTP phosphatase; recombinant LMPTP-A, OMFP fluorogenic substrate, fluorescence intensity; inhibition, % at 20 µM; 360,000 compounds, 0.22% hits; AID 651560;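 active means compounds that cut the enzyme signal by at least half of the control window in the single-dose screen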;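 further: plate controls were DMSO wells with enzyme plus substrate for no effect and substrate without enzyme for full effect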
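Assay system: LMPTP-A phosphatase enzyme | Input: 0.625 nM enzyme | Also added: Fluorogenic phosphatase substrate OMFP at 400 µM final | Compound dosing: One test concentration per compound, 20 µM, with 3% DMSO overall | Schedule: 50 min enzyme reaction at room temperature, protected from light | Signal: Fluorescence intensity | Benchmarks: no-enzyme and uninhibited controls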
Scp1 inh: blocks human Scp-1 phosphatase activity | Recombinant Scp1, phosphopeptide, malachite green phosphate absorbance | inhibition, % at 20 µM | 340,000 compounds, 0.88% hits | AID 493091;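 active means inhibition above about 50% at 20 µM, limit read from the data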;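 further: plate controls were DMSO wells with enzyme for no effect and wells lacking enzyme for full effect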
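Assay system: SCP-1 catalytic fragment, aa 76-261 | Buffer or medium: Tris acetate buffer pH 5.5 with MgCl2 and Tween-20 | Compound: One concentration, 20 µM, with 1.0% DMSO | Also added: Phospho 17-mer peptide substrate | Signal: Absorbance at 630 nm | Incubation: 45 min enzyme reaction at room temperature | Measure: % inhibition of SCP-1 phosphate liberation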
PP5 inh confirm: PP5 (human) inhibition, confirmation; Purified PP5, fluorogenic phosphatase substrate, fluorescence; 460 compounds, 22% hits; AID 2331; shares compounds with PP5 primary; inhibition, % at 6.7 µM; in the data active means inhibition above about 9.5%
PP1 inh counter: inhibits human PP1 phosphatase in PP5 counter-screen | 460 compounds, 4% hits | PP1 enzyme, fluorescent phosphatase substrate | shares compounds with PP5 primary | inhibition, % at 6.7 µM; in the data active means inhibition above about 16%
An asterisk follows results filed as active.

For Cc1ccc(CN2CCN(C(=O)CCc3ccccc3)CC2)cc1 the results were PP5 primary 0.8, STEP inh 1.2, PP1 inh 5.8, LMPTP inh -1.3 and Scp1 inh -10.2.
`CCCCn1c(-c2ccccc2C)nc2cc3[nH]c(=O)c(C(C)C)nc3cc21` gave PP5 primary 2.9, STEP inh 2.6, PP1 inh 3.9, LMPTP inh 0.1 and Scp1 inh 2.4.
For O=C1CN(c2nc(-c3cccnc3)nc3scc(-c4ccccc4)c23)CCN1 the results were PP5 primary 10.2*, STEP inh -1.4, PP1 inh -0.5, LMPTP inh 1.7, Scp1 inh -4.9, PP5 inh confirm -1.3 and PP1 inh counter 1.4.
For CCOc1ccc(N=Nc2ccc(O)c3ncccc23)cc1 the results were STEP inh 1.2, LMPTP inh 3.5 and Scp1 inh -9.8.
For COc1ccc(O)c(/C=N/NC(=S)Nc2cccc(S(=O)(=O)N(C)C)c2)c1 the results were PP5 primary 12.2*, STEP inh 1.5, PP1 inh 2.4, LMPTP inh 1.2, Scp1 inh -16.9, PP5 inh confirm 0.1 and PP1 inh counter 0.3.
For CCc1ccc(CN(C)CC(=O)Nc2ccc3c(c2)CCC3)cc1 the results were PP5 primary 4.8, STEP inh -1.4, PP1 inh 2.9, LMPTP inh 0.8 and Scp1 inh -12.8.
Screening CC(C)C[C@H](NC(=O)c1nc[nH]c1C(=O)N[C@@H](CCCCNC(=O)OC(C)(C)C)C(=O)OC(C)(C)C)C(=O)OC(C)(C)C returned PP5 primary 13.8*, STEP inh 1.3, PP1 inh 10.7, LMPTP inh 1.1, Scp1 inh -8.2, PP5 inh confirm 9.3 and PP1 inh counter 11.5.
For N#Cc1nc(COc2ccccc2)oc1N1CCOCC1 the results were PP5 primary 1.9, STEP inh 0.3, PP1 inh -2.6, LMPTP inh -2.0 and Scp1 inh -4.9.
Cc1cc(C(=O)N2CCc3ccccc32)c2ccccc2n1 was read as PP5 primary 9.8*, STEP inh 3.5, PP1 inh -0.4, LMPTP inh 0.3, Scp1 inh 2.5, PP5 inh confirm -3.6 and PP1 inh counter -2.3.
`O=C(NCCCCc1ccccc1)c1ccccc1F` gave PP5 primary 11.8*, STEP inh -2.3, PP1 inh -1.3, LMPTP inh -1.1, Scp1 inh -6.2, PP5 inh confirm -1.2 and PP1 inh counter -2.1.
Screening CCCn1c(SCC(=O)NC2CCCC2)nnc1-c1ccccn1 returned PP5 primary 10.7*, STEP inh 0.2, PP1 inh -5.7, LMPTP inh -2.2, Scp1 inh -5.4, PP5 inh confirm -2.9 and PP1 inh counter -4.0.
`COc1ccc(OC)c(-n2c(C)cc(C=O)c2C)c1` gave PP5 primary 2.4, STEP inh 3.7, PP1 inh -1.0, LMPTP inh -0.8 and Scp1 inh -3.9.
`CCCCCNC(=O)CC1Nc2c3ccccc3nc(=S)n2C1=O` (stereo not drawn) gave PP5 primary 9.9*, STEP inh 0.7, PP1 inh -1.9, LMPTP inh -0.8, Scp1 inh 0.4, PP5 inh confirm -5.3 and PP1 inh counter -3.5.
For O=C(Nc1cccc(-c2nc3ncccc3o2)c1)c1sc2ccccc2c1Cl the results were PP5 primary 1.5, STEP inh 9.9, PP1 inh 0.2, LMPTP inh 50.2* and Scp1 inh 2.4.
Screening O=[N+]([O-])c1ccc(-c2ccc(/C=N/n3cnnc3)o2)c(Br)c1 returned PP5 primary 0.9, STEP inh 7.4, PP1 inh 0.4, LMPTP inh 1.1 and Scp1 inh 1.2.
Screening Cc1ccc2c(Cl)c(C(=O)NCc3cccnc3)sc2c1 returned PP5 primary 10.7*, STEP inh 4.5, PP1 inh 0.4, LMPTP inh -0.1, Scp1 inh -2.4, PP5 inh confirm -3.6 and PP1 inh counter -1.5.
For COc1cccc(/C=C/C(=O)OCC(=O)c2ccc(Br)cc2)c1 the results were STEP inh -1.8 and LMPTP inh -3.0.
Screening COc1ccc2nc3ccccc3nc2c1NC(=O)c1ccc(Br)cc1 returned PP5 primary -1.6, STEP inh -4.5, PP1 inh -0.3, LMPTP inh -0.6 and Scp1 inh -2.7.
